High-throughput results (PubChem BioAssay)
Compounds with a hit are over-represented: about 4.7% of the library has one in this group of screens.
ADAM17 inh – inhibits human ADAM17. 370,000 compounds, 0.83% hits. recombinant ADAM17, EDANS/DABCYL FRET peptide cleavage. P78536. inhibition, % at 6.95 µM;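 active = inhibition above the mean of compounds lying between control limits plus 3 SD, set per campaign, cut at about 8.5% in these data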;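 note: 0% = DMSO-only wells as the low control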
Target sequence (P78536 215-824 limits assumed): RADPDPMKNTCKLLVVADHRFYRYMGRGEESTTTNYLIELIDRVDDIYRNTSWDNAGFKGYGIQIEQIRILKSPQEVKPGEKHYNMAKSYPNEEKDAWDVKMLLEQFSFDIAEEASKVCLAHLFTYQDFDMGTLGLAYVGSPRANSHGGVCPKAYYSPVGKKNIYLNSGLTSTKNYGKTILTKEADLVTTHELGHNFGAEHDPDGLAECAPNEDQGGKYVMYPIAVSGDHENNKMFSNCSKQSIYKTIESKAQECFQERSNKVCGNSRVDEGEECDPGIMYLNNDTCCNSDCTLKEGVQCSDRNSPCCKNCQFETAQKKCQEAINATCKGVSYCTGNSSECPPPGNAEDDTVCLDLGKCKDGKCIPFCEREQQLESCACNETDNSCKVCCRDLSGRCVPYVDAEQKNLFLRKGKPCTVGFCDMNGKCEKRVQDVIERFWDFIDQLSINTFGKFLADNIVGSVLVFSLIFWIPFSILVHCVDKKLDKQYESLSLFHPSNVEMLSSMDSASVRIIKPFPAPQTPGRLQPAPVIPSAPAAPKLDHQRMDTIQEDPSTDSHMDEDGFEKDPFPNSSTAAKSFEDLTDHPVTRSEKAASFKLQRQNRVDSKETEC
ADAM10 inh – inhibitors of human ADAM10; O14672; inhibition, % at 7 µM; AID 720582; recombinant ADAM10, EDANS/DABCYL FRET peptide cleavage, 3 h; 370,000 compounds, 0.62% hits;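 active = inhibition above a per-campaign cutoff equal to the mean of compounds falling between control-based bounds plus 3 SD, cut at about 20% in these data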;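 note: 0% = DMSO wells while the 100% control is not disclosed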
GRIN3A LBD mod – modulates the human NR3A ligand-binding domain; NR3A LBD differential scanning fluorimetry, Tm shift; 0% = protein alone, 100% = glycine-bound protein; Tm shift relative to glycine control, % at 25 µM; 340,000 compounds, 2.5% hits; AID 1259313;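 active = melting temperature shift of at least 10% of the positive control shift, at one fixed dose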
SKN-1 inh – C. elegans SKN-1 inhibition; 360,000 compounds, 0.49% hits; C. elegans VP596 Pgst-4::GFP/RFP ratio, acrylamide-induced, 24 h; inhibition, % at 21.8 µM; AID 624304;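 active = interference check ratio from 0.5 to 1.5 plus GFP to RFP signal ratio inhibition reaching or exceeding a fixed threshold, cut at about 30% in these data, passing the limit was not always enough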
MT1-MMP act inh – blocks activation of human MT1-MMP. HT1080 RFP-PRO-GFP cells, GFP/RFP ratio fluorescence, overnight; percent of plate control window, DMSO zero. GFP/RFP ratio change, % at 20 µM. 360,000 compounds, 0.061% hits;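 active = GFP/RFP ratio change of at least 30% with cell ATP level not reduced by more than half and red fluorescence within 50% of control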
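Read-out: GFP/RFP fluorescence ratio; Test system: RFP-PRO-GFP reporter HT1080 cells; Compound dosing: single-point 20 µM compound, 1% DMSO; Times: overnight compound exposure at 37 °C.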
MPTP inh – blocks calcium-induced mitochondrial swelling; isolated mouse mitochondria, Ca2+ swelling absorbance, 30 min; inhibition, % at 10 µM; AID 602449; 360,000 compounds, 1.4% hits;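 active = inhibition of 50% or more, scaled per plate between neutral and stimulator controls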;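 note: 0% = DMSO wells given calcium and 100% = 1 mM EGTA wells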
ADAM10 confirm – human ADAM10 inhibition, confirmation; shares compounds with ADAM10 inh; 2,100 compounds, 1% hits; ADAM10 QFRET peptide cleavage, EDANS fluorescence; inhibition, % at 6.95 µM; AID 743208;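 active = inhibition above about 20% chosen separately for each screening run, limit read from the data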;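 note: 0% = DMSO wells and 100% = marimastat wells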
ADAM17 ctr – ADAM17 inhibition, counter-screen for ADAM10 exosite hits; ADAM17 QFRET peptide cleavage, EDANS fluorescence; 2,100 compounds, 0.5% hits; shares compounds with ADAM10 inh; inhibition, % at 6.95 µM;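 active = mean triplicate inhibition above the solvent-only control wells' mean plus 3 SD, cut at about 12% in these data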;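 note: 0% = DMSO wells and 100% = marimastat wells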
* = called active by the depositor; ! = not confirmed by another sample.

How did O=C(Nc1cn(-c2ccccc2)nc1-c1ccc(Cl)cc1)c1ccccc1 do in these assays?
ADAM17 inh: 0.5; ADAM10 inh: 8.1; GRIN3A LBD mod: 6.6; SKN-1 inh: 4.9; MT1-MMP act inh: -7.4; MPTP inh: 6.6

What do the screens show for `O=C(NCc1ccc(OC(F)(F)F)cc1)c1cc(-c2ccccc2)nn1CC1CC(c2cccnc2)=NO1` (configuration not stated)?
ADAM17 inh: 6.1; ADAM10 inh: 20.1*; GRIN3A LBD mod: -10.4; SKN-1 inh: -7.8; MT1-MMP act inh: 0.2; MPTP inh: 0.4; ADAM10 confirm: 0.2; ADAM17 ctr: 1.5

Results for O=C(Nc1ccc2[nH]c(=S)sc2c1)Nc1ccccc1F ?
ADAM17 inh: -2.6; ADAM10 inh: 23.7*; GRIN3A LBD mod: 28.7*; SKN-1 inh: 34.2; MT1-MMP act inh: -1.7; MPTP inh: 0.8; ADAM10 confirm: 6.2; ADAM17 ctr: 2.2

What do the screens show for `CCCNC(=O)COC(=O)c1cc(SC)ccc1Cl`?
ADAM17 inh: -23.1; ADAM10 inh: -46.1; GRIN3A LBD mod: 0.1; SKN-1 inh: 15.3; MT1-MMP act inh: -14.4; MPTP inh: -0.1

How did Cn1cccc1/C=N/NC(=O)c1cc2ccccc2cc1O do in these assays?
ADAM17 inh: 0.9; ADAM10 inh: 22.8*; GRIN3A LBD mod: 2.4; SKN-1 inh: 25.2; MT1-MMP act inh: 1.9; MPTP inh: 3.8; ADAM10 confirm: 8.3; ADAM17 ctr: 4.9

What do the screens show for `CC(O)(c1ccc(F)c(F)c1)c1nc(-c2ccc(F)c(Cl)c2)cs1` (configuration not stated)?
ADAM17 inh: 8.2; ADAM10 inh: 22.1*; SKN-1 inh: 29.4; MT1-MMP act inh: 2.0; MPTP inh: 2.3; ADAM10 confirm: 7.8; ADAM17 ctr: 2.9

Results for CCC(=C(c1ccc(OC)cc1)c1ccc(OC)cc1)c1cn(CC(O)CN2CCN(C)CC2)c2ccccc12 (configuration not stated) ?
ADAM17 inh: 1.1; ADAM10 inh: 25.3*; GRIN3A LBD mod: -14.1; SKN-1 inh: 6.5; MT1-MMP act inh: -4.7; MPTP inh: -0.8; ADAM10 confirm: 4.9; ADAM17 ctr: 2.5

What do the screens show for `CC(=O)[C@H]1CC[C@H]2[C@@H]3CCC4=CC(=O)CC[C@]4(C)[C@H]3CC[C@]12C`?
ADAM17 inh: 7.4; ADAM10 inh: 21.0*!; GRIN3A LBD mod: 0.6; SKN-1 inh: -3.5; MT1-MMP act inh: 1.7; ADAM10 confirm: 4.0; ADAM17 ctr: 1.5

Results for COc1ccc(/C=N/NC2=NS(=O)(=O)c3ccccc32)cc1OC(C)=O ?
ADAM17 inh: -0.2; ADAM10 inh: 12.9; GRIN3A LBD mod: -0.1; SKN-1 inh: -6.4; MT1-MMP act inh: -5.1; MPTP inh: -1.4

What do the screens show for `Cc1cccnc1NC(=O)COc1ccc2oc3c(c2c1)CCCC3`?
ADAM17 inh: -2.6; ADAM10 inh: 81.6*; GRIN3A LBD mod: -0.3; SKN-1 inh: -13.0; MT1-MMP act inh: 5.3; MPTP inh: -1.1; ADAM10 confirm: 3.5; ADAM17 ctr: 0.7

What do the screens show for `CC(=O)NC1=NN(C(C)=O)C(C)(CC(=O)OC(C)(C)C)S1` (configuration not stated)?
ADAM17 inh: -0.4; ADAM10 inh: 3.1; GRIN3A LBD mod: 0.6; SKN-1 inh: 3.2; MT1-MMP act inh: 0.2; MPTP inh: 0.6

How did COc1ccc(NC(=O)C2CCCN(S(=O)(=O)c3cccc4nonc34)C2)cc1 (configuration not stated) do in these assays?
ADAM17 inh: 2.5; ADAM10 inh: 16.2; GRIN3A LBD mod: 0.1; SKN-1 inh: 11.4; MT1-MMP act inh: -1.8; MPTP inh: 1.0

How did CC(C)(C)OC(=O)NCCCC[C@H](NC(=O)c1nc[nH]c1C(=O)NC(c1ccccc1)c1ccccc1)C(=O)OC(C)(C)C do in these assays?
ADAM17 inh: 8.2; ADAM10 inh: 22.0*; GRIN3A LBD mod: -5.2; SKN-1 inh: -11.3; MT1-MMP act inh: -20.0; MPTP inh: -1.5; ADAM10 confirm: 13.6; ADAM17 ctr: 4.7

What do the screens show for `C[C@@H]1CN([C@H](C)CO)C(=O)CCCn2cc(nn2)CO[C@H]1CN(C)C(=O)NC1CCCCC1`?
ADAM17 inh: 1.1; ADAM10 inh: -14.8; SKN-1 inh: -12.9; MT1-MMP act inh: 0.4; MPTP inh: -2.9

How did O=C1CCCc2nc3c(cc21)C(O)Oc1c-3ccc2ccccc12 (configuration not stated) do in these assays?
ADAM17 inh: -9.1; ADAM10 inh: -24.8; GRIN3A LBD mod: 0.3; SKN-1 inh: 6.2; MT1-MMP act inh: 4.3; MPTP inh: 3.5
